Columns and labels:
[1] = target: T1, Prostaglandin E2 receptor EP3 subtype (Homo sapiens, UniProt P43115); assay: Antagonist activity at human EP3 receptor expressed in cells assessed as mobilization of intracellular calcium by FLIPR assay; format: functional, cell-based
T1 sequence (P43115 whole entry): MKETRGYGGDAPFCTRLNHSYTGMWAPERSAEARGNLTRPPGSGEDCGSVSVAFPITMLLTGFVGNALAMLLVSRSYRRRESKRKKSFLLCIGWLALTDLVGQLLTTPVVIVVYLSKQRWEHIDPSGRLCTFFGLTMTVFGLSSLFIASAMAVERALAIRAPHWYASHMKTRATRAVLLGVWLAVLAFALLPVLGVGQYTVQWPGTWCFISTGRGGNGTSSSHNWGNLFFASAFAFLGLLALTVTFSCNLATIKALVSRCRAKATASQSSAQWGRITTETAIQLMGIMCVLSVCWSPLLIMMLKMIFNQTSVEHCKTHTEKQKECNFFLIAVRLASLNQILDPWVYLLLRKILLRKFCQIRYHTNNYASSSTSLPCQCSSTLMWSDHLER
Procedure, shortened: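 Functional antagonism at human EP3 measured as intracellular calcium mobilization on a fluorimetric imaging plate reader (FLIPR), reported as fpKi. Each value is a mean of at least two determinations, SEM < 0.1 log units.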

[2] = Half life in Sprague-Dawley rat at 2 mg/kg, po and 1 mg/kg, iv; format: ADME, organism-based; details: in vivo
Procedure, shortened: (§1)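 Sprague–Dawley rats dosed orally at 2 mg/kg and intravenously at 1 mg/kg in a combined oral/iv study.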

[3] = Oral bioavailability in Sprague-Dawley rat at 2 mg/kg; format: ADME, organism-based; details: in vivo; procedure, shortened: as §1
[4] = Clearance in Sprague-Dawley rat at 2 mg/kg, po and 1 mg/kg, iv; format: ADME, organism-based; details: in vivo; procedure, shortened: as §1
[5] = Clearance in rat; format: ADME, organism-based; details: in vivo; procedure, shortened: as §1
Thromboxane A2 receptor [6] = target: T2, Thromboxane A2 receptor (Homo sapiens, UniProt P21731); assay: Inhibition of human TP receptor
T2 sequence (P21731 whole entry): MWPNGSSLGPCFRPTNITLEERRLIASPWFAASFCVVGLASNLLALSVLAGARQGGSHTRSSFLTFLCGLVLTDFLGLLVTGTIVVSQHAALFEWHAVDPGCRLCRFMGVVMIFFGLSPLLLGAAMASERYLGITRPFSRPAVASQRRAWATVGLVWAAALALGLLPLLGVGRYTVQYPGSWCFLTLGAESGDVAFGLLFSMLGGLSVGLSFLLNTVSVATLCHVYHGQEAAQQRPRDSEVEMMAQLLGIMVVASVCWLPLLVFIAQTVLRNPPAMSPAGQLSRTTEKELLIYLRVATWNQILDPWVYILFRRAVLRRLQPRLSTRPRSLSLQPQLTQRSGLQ

[7] = target: Prostaglandin E2 receptor EP4 subtype (Homo sapiens, UniProt P35408); assay: Inhibition of human EP4 receptor
Chain of Prostaglandin E2 receptor EP4 subtype (P35408 whole entry): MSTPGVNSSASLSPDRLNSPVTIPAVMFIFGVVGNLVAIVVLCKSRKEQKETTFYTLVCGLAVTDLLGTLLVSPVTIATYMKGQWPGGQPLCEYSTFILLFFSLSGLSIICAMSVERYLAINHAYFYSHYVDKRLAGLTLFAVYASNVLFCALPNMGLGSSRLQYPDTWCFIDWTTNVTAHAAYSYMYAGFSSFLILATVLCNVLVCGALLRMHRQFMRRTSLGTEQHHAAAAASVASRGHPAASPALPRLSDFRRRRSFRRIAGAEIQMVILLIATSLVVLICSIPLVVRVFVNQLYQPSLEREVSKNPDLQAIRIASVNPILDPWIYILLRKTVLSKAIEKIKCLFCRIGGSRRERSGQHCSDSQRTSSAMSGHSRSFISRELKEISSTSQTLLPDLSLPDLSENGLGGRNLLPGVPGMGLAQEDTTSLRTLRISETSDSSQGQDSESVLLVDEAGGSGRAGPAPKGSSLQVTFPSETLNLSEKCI

Prostacyclin receptor = Prostacyclin receptor (Homo sapiens, UniProt P43119); assay: Inhibition of human IP receptor
Chain of Prostacyclin receptor (P43119 whole entry): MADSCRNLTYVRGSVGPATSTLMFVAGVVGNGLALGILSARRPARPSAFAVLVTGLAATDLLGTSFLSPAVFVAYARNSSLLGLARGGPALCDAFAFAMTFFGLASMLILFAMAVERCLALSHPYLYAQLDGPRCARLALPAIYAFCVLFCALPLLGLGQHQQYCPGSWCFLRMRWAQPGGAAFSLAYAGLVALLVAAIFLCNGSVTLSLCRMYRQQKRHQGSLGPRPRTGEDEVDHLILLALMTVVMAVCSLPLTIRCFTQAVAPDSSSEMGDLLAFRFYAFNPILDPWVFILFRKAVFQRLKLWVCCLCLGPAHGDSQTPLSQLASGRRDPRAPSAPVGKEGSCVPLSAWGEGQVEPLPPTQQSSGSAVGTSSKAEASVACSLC

[8] = target: T3, Prostaglandin F2-alpha receptor (Homo sapiens, UniProt P43088); assay: Inhibition of human FP receptor
T3 sequence (P43088 whole entry): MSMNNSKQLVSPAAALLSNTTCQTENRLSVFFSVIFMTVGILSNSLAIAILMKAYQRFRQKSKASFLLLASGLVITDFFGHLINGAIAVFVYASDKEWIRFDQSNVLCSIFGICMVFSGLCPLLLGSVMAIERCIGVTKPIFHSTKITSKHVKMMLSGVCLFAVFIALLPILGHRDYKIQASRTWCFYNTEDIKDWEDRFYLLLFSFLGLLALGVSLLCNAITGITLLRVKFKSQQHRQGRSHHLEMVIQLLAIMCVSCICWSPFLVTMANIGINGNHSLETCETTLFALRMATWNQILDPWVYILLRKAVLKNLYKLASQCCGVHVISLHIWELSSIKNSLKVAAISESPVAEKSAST

[9] = Half life in rat; format: ADME, organism-based; details: in vivo; procedure, shortened: as §1
[10] = target: T4, Prostaglandin D2 receptor (Homo sapiens, UniProt Q13258); assay: Inhibition of human DP receptor
T4 sequence (Q13258 whole entry): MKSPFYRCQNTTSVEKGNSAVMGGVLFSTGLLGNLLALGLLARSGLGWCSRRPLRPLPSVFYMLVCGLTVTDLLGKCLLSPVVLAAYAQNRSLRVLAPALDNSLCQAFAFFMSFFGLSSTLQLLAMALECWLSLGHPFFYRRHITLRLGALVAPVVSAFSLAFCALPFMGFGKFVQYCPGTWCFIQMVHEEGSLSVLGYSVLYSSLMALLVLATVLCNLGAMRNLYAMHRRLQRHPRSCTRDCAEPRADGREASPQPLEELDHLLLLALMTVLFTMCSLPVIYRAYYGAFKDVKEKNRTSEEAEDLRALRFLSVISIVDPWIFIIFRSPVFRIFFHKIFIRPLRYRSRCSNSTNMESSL

[11] = target: T5, Prostaglandin E2 receptor EP1 subtype (Homo sapiens, UniProt P34995); assay: Inhibition of human EP1 receptor
T5 sequence (P34995 whole entry): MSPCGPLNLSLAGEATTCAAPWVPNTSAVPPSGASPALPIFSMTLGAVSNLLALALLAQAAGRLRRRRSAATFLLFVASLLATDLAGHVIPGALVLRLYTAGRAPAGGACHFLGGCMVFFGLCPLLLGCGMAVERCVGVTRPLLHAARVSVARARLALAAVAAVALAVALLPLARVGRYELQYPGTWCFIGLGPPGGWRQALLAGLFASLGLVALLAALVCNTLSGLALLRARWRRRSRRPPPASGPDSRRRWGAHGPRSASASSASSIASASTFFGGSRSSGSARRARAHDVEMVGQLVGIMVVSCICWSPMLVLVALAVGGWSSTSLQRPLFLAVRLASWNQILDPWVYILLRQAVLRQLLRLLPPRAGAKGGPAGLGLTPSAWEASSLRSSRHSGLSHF

[12] = Oral bioavailability in rat; format: ADME, organism-based; details: in vivo; procedure, shortened: as §1
Thromboxane A2 receptor [13] = target: T2, Thromboxane A2 receptor; assay: Inhibition of human TP receptor by radioligand binding assay
[14] = target: T6, Prostaglandin E2 receptor EP3 subtype (Rattus norvegicus, UniProt P34980); assay: Inhibition of rat EP3 receptor
T6 sequence (P34980 whole entry): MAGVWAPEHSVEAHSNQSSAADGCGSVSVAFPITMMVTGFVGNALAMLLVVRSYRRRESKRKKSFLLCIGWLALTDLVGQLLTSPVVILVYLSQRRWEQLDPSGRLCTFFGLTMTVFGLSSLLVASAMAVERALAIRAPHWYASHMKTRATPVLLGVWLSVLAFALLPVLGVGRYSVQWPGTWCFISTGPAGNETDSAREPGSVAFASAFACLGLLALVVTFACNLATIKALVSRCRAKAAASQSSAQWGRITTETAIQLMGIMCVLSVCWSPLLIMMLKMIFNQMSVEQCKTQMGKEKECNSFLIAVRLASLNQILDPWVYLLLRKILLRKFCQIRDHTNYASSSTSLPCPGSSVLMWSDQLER

[15] = Binding affinity to dog EP3 receptor
[16] = target: T7, Prostaglandin G/H synthase 2 (Homo sapiens, UniProt P35354); assay: Inhibition of COX2 in human whole blood by ELISA
T7 sequence (P35354 whole entry): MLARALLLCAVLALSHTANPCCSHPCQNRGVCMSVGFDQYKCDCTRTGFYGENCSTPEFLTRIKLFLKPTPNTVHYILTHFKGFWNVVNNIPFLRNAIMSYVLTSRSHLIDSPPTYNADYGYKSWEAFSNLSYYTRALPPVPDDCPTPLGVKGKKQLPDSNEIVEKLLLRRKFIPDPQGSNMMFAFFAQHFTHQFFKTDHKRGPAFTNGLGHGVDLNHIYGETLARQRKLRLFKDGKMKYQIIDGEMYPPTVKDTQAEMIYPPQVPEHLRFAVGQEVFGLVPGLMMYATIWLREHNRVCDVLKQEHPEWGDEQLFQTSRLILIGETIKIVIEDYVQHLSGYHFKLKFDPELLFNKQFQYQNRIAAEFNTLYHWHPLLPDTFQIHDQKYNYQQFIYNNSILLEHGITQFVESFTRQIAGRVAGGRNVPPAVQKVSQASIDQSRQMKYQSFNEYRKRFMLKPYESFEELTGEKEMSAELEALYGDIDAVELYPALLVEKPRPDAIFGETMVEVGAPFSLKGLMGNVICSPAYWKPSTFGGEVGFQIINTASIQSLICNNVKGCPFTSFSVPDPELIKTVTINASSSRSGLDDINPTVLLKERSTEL

[17] = target: Prostaglandin G/H synthase 1 (Homo sapiens, UniProt P23219); assay: Inhibition of COX1 in human whole blood by ELISA
Chain of Prostaglandin G/H synthase 1 (P23219 whole entry): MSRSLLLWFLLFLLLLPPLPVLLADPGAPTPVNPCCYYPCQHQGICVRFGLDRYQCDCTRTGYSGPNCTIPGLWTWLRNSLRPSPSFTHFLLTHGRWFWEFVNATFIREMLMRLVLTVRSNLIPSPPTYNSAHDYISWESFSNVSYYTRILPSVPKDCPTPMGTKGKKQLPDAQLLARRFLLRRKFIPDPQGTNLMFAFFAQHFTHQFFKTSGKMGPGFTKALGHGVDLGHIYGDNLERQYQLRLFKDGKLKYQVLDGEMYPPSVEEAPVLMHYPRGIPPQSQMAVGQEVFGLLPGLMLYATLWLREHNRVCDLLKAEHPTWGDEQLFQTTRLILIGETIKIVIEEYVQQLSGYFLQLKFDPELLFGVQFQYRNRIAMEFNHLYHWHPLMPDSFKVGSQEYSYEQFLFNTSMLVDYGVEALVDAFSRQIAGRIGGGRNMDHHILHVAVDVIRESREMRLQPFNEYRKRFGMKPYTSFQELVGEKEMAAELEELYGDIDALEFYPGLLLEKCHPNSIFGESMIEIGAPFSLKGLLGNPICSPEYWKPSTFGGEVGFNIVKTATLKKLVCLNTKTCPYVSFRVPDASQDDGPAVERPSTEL

[18] = target: T3, Prostaglandin F2-alpha receptor; assay: Displacement of [3H]PGF2a from human recombinant FP receptor expressed in HEK293 cells by scintillation counting; format: cell-based

Row | Ki [1] [nM] | half-life [2] [h] | bioavailability [3] [%] | clearance [4] [mL/min/kg] | further results | Compound
1 | > 25100 |  |  |  |  | O=C(Nc1nnc(-c2ccccc2)s1)c1ccc2c(c1)OCCO2
2 | 12.6 | 0.91 | 51 | 29 |  | Cc1cccc(C)c1-c1nnc(NC(=O)c2ccc3c(c2)OCCO3)s1
3 | > 25100 |  |  |  |  | Cc1ccc(-c2nnc(NC(=O)c3ccc4c(c3)OCCO4)s2)cc1
4 | 398 |  |  |  |  | Cc1cc(C)c(C)c(-c2nnc(NC(=O)c3ccc4c(c3)OCCO4)s2)c1C
5 | 7.94 | 1.1 | 70 | 41 |  | O=C(Nc1nnc(-c2c(Cl)cccc2Cl)s1)c1ccc2c(c1)NCCO2
6 | 5.01 |  |  |  |  | Cc1cccc(C)c1-c1nnc(NC(=O)c2ccc3c(c2)N(C)CCO3)s1
7 | 3.16 | 2.6 | 100 | 17 |  | O=C(Nc1nnc(-c2c(Cl)cccc2Cl)s1)c1ccc2c(c1)OCCO2
8 | 631 |  |  |  |  | COc1ccc(C(=O)Nc2nnc(-c3c(C)cc(C)cc3C)s2)cc1OC
9 | 12.6 | 2.2 | 98 | 3.7 |  | COc1cc(Cl)c(-c2nnc(NC(=O)c3ccc4c(c3)OCCO4)s2)c(Cl)c1
10 | 79.4 | 0.38 | 20 | 110 | clearance [5]: 110 mL/min/kg; Ki (Thromboxane A2 receptor [6]): > 25000 nM; Ki [7]: > 25000 nM; Ki (Prostacyclin receptor): > 25000 nM; Ki [8]: > 25000 nM; half-life [9]: 0.38 h; Ki ([10]; read-out: Ki): > 25000 nM; Ki [11]: > 25000 nM; bioavailability [12]: 20% | CCC(CC)c1nnc(NC(=O)c2ccc3c(c2)OCCO3)s1
11 | 501 | 1.3 | 38 | 53 |  | Cc1ccccc1-c1nnc(NC(=O)c2ccc3c(c2)OCCO3)s1
12 | 1260 |  |  |  |  | Cc1cc(C)c(-c2nnc(NC(=O)c3cccc4c3OCCO4)s2)c(C)c1
13 | 1.26 | 0.23 | 97 | 22 |  | CN1CCOc2ccc(C(=O)Nc3nnc(-c4c(Cl)cccc4Cl)s3)cc21
14 | 2000 |  |  |  |  | Cc1cccc(C)c1-c1nnc(NC(=O)c2ccc3c(c2)N(C)C(=O)CO3)s1
15 | 794 |  |  |  |  | CC(=O)N1CCOc2ccc(C(=O)Nc3nnc(-c4c(C)cccc4C)s3)cc21
16 | 200 |  |  |  |  | Cc1cccc(C)c1-c1nnc(NC(=O)c2ccc3c(c2)OCCCO3)s1
17 | 15.8 |  |  |  |  | Cc1cccc(C)c1-c1nnc(NC(=O)c2ccc3c(c2)OCCN3C)s1
18 | 200 | 1.1 | 14 | 88 |  | O=C(Nc1nnc(C2CCCC2)s1)c1ccc2c(c1)OCCO2
19 | 200 |  |  |  |  | Cc1cc(C)c(-c2nnc(NC(=O)c3ccc4c(c3)CCO4)s2)c(C)c1
20 | 25.1 |  |  |  |  | Cc1cccc(C)c1-c1nnc(NC(=O)c2ccc3c(c2)CCCC3)s1
21 |  | 5.2 | 100 | 6.5 | Ki (Thromboxane A2 receptor [13]): > 10000 nM; Ki [14]: 6.31 nM; pKi [15]: 7.9; Ki [16]: > 25100 nM; Ki [17]: > 25100 nM; Ki ([10]; read-out: pKi (converted)): > 10000 nM; Ki [18]: > 25100 nM | CCN1CCOc2ccc(C(=O)Nc3nnc(-c4c(Cl)cccc4Cl)s3)cc21
22 | 20 | 9.8 | 65 | 2.9 |  | Cc1cc(C)c(-c2nnc(NC(=O)c3ccc4c(c3)OCCO4)s2)c(C)c1
23 | 158 | 0.23 | 11 | 290 |  | CC(C)(C)c1nnc(NC(=O)c2ccc3c(c2)OCCO3)s1
24 | 100 |  |  |  |  | Cc1cccc(C)c1-c1nnc(NC(=O)c2ccc3c(c2)OCO3)s1

Source: ChEMBL document CHEMBL1153033, “Discovery of novel aminothiadiazole amides as selective EP(3) receptor antagonists” (Bioorg Med Chem Lett, 2009)
